# Reference: ChEMBL document CHEMBL4689842, “EUbOPEN Chemogenomics Library wave 1” (2021)
# Tested on: U2OS
# Experiment: Multiplex assay against U2OS
# Type: toxicity, cell-based
# Conditions: human
# Summary of the method: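 With compound added, live cells were imaged on a CQ1 microscope at 37°C and 5% CO2; staining with Hoechst33342, BioTracker Green Microtubule Cytoskeleton Dye, MitoTracker Red and Annexin V Alexa Fluor 680 had been done at seeding. The CellPathfinder machine-learning gating scheme split cells into Hoechst high-intensity objects or normal cells, normal cells into healthy, pyknosed or fragmented nuclei, and pyknosed cells into mitotic or apoptotic. The tubulin, mitochondrial-mass and membrane-permeability phenotypes are per cents of healthy-nucleus cells.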
# [1] = 12 h, 1 µM, compound concentration 1 uM, replicate 1
# [2] = 12 h, 1 µM, compound concentration 1 uM, replicate 2
# [3] = 12 h, 10 µM, compound concentration 10 uM, replicate 1
# [4] = 12 h, 10 µM, compound concentration 10 uM, replicate 2
# [5] = 24 h, 1 µM, compound concentration 1 uM, replicate 1
# [6] = 24 h, 1 µM, compound concentration 1 uM, replicate 2
# [7] = 24 h, 10 µM, compound concentration 10 uM, replicate 1
# [8] = 24 h, 10 µM, compound concentration 10 uM, replicate 2
# [9] = 48 h, 1 µM, compound concentration 1 uM, replicate 1
# [10] = 48 h, 1 µM, compound concentration 1 uM, replicate 2
# [11] = 48 h, 10 µM, compound concentration 10 uM, replicate 1
# [12] = 48 h, 10 µM, compound concentration 10 uM, replicate 2
smiles,measurement,setting,value
Oc1cccc(-c2nc(N3CCOCC3)c3oc4ncccc4c3n2)c1 [PI-103],Population Apoptotic (%),[1],73%
same,Population Fragmented Nuclei (%),[1],20%
same,Population Healthy Nuclei (%),[1],67%
same,Population Hoechst High Intensity Objects (%),[1],11%
same,Population Membrane Permeable-Phenotype (%),[1],8%
same,Population Mitochondria Different-Phenotype (%),[1],7%
same,Population Mitotic Cells (%),[1],26%
same,Population Normal (%),[1],88%
same,Population Pyknosed Nuclei (%),[1],12%
same,Population Tubulin-Different-Phenotype (%),[1],14%
same,Total Cell Count,[1],224
same,Population Apoptotic (%),[2],47%
same,Population Fragmented Nuclei (%),[2],10%
same,Population Healthy Nuclei (%),[2],63%
same,Population Hoechst High Intensity Objects (%),[2],5%
same,Population Membrane Permeable-Phenotype (%),[2],2%
same,Population Mitotic Cells (%),[2],52%
same,Population Normal (%),[2],94%
same,Population Pyknosed Nuclei (%),[2],26%
same,Population Tubulin-Different-Phenotype (%),[2],0%
same,Total Cell Count,[2],73
same,Population Apoptotic (%),[3],42%
same,Population Fragmented Nuclei (%),[3],20%
same,Population Healthy Nuclei (%),[3],47%
same,Population Hoechst High Intensity Objects (%),[3],6%
same,Population Membrane Permeable-Phenotype (%),[3],35%
same,Population Mitochondria Different-Phenotype (%),[3],63%
same,Population Mitotic Cells (%),[3],57%
same,Population Normal (%),[3],93%
same,Population Pyknosed Nuclei (%),[3],31%
same,Population Tubulin-Different-Phenotype (%),[3],80%
same,Total Cell Count,[3],168
same,Population Apoptotic (%),[4],36%
same,Population Fragmented Nuclei (%),[4],18%
same,Population Healthy Nuclei (%),[4],39%
same,Population Hoechst High Intensity Objects (%),[4],5%
same,Population Membrane Permeable-Phenotype (%),[4],33%
same,Population Mitochondria Different-Phenotype (%),[4],59%
same,Population Mitotic Cells (%),[4],63%
same,Population Normal (%),[4],94%
same,Population Pyknosed Nuclei (%),[4],41%
same,Population Tubulin-Different-Phenotype (%),[4],83%
same,Total Cell Count,[4],69
same,Population Apoptotic (%),[5],56%
same,Population Fragmented Nuclei (%),[5],21%
same,Population Healthy Nuclei (%),[5],61%
same,Population Hoechst High Intensity Objects (%),[5],8%
same,Population Membrane Permeable-Phenotype (%),[5],7%
same,Population Mitochondria Different-Phenotype (%),[5],4%
same,Population Mitotic Cells (%),[5],43%
same,Population Normal (%),[5],91%
same,Population Pyknosed Nuclei (%),[5],16%
same,Population Tubulin-Different-Phenotype (%),[5],11%
same,Total Cell Count,[5],224
same,Population Apoptotic (%),[6],75%
same,Population Fragmented Nuclei (%),[6],14%
same,Population Healthy Nuclei (%),[6],69%
same,Population Hoechst High Intensity Objects (%),[6],6%
same,Population Membrane Permeable-Phenotype (%),[6],3%
same,Population Mitochondria Different-Phenotype (%),[6],3%
same,Population Mitotic Cells (%),[6],25%
same,Population Normal (%),[6],93%
same,Population Tubulin-Different-Phenotype (%),[6],1%
same,Total Cell Count,[6],73
same,Population Apoptotic (%),[7],54%
same,Population Fragmented Nuclei (%),[7],25%
same,Population Healthy Nuclei (%),[7],40%
same,Population Hoechst High Intensity Objects (%),[7],10%
same,Population Membrane Permeable-Phenotype (%),[7],20%
same,Population Mitochondria Different-Phenotype (%),[7],62%
same,Population Mitotic Cells (%),[7],45%
same,Population Normal (%),[7],89%
same,Population Pyknosed Nuclei (%),[7],34%
same,Population Tubulin-Different-Phenotype (%),[7],74%
same,Total Cell Count,[7],196
same,Population Apoptotic (%),[8],50%
same,Population Fragmented Nuclei (%),[8],28%
same,Population Healthy Nuclei (%),[8],24%
same,Population Hoechst High Intensity Objects (%),[8],4%
same,Population Membrane Permeable-Phenotype (%),[8],44%
same,Population Mitochondria Different-Phenotype (%),[8],75%
same,Population Mitotic Cells (%),[8],49%
same,Population Normal (%),[8],95%
same,Population Pyknosed Nuclei (%),[8],47%
same,Population Tubulin-Different-Phenotype (%),[8],89%
same,Total Cell Count,[8],80
same,Population Apoptotic (%),[9],70%
same,Population Fragmented Nuclei (%),[9],18%
same,Population Healthy Nuclei (%),[9],64%
same,Population Hoechst High Intensity Objects (%),[9],7%
same,Population Membrane Permeable-Phenotype (%),[9],7%
same,Population Mitochondria Different-Phenotype (%),[9],6%
same,Population Mitotic Cells (%),[9],29%
same,Population Normal (%),[9],92%
same,Population Pyknosed Nuclei (%),[9],17%
same,Population Tubulin-Different-Phenotype (%),[9],16%
same,Total Cell Count,[9],222
same,Population Apoptotic (%),[10],63%
same,Population Fragmented Nuclei (%),[10],10%
same,Population Healthy Nuclei (%),[10],75%
same,Population Hoechst High Intensity Objects (%),[10],4%
same,Population Membrane Permeable-Phenotype (%),[10],8%
same,Population Mitochondria Different-Phenotype (%),[10],4%
same,Population Mitotic Cells (%),[10],36%
same,Population Normal (%),[10],95%
same,Population Pyknosed Nuclei (%),[10],13%
same,Population Tubulin-Different-Phenotype (%),[10],8%
same,Total Cell Count,[10],72
same,Population Apoptotic (%),[11],70%
same,Population Fragmented Nuclei (%),[11],35%
same,Population Healthy Nuclei (%),[11],26%
same,Population Hoechst High Intensity Objects (%),[11],15%
same,Population Membrane Permeable-Phenotype (%),[11],37%
same,Population Mitochondria Different-Phenotype (%),[11],48%
same,Population Mitotic Cells (%),[11],29%
same,Population Normal (%),[11],84%
same,Population Pyknosed Nuclei (%),[11],38%
same,Population Tubulin-Different-Phenotype (%),[11],56%
same,Total Cell Count,[11],215
same,Population Apoptotic (%),[12],68%
same,Population Fragmented Nuclei (%),[12],26%
same,Population Hoechst High Intensity Objects (%),[12],12%
same,Population Membrane Permeable-Phenotype (%),[12],85%
same,Population Mitochondria Different-Phenotype (%),[12],77%
same,Population Mitotic Cells (%),[12],31%
same,Population Normal (%),[12],87%
same,Population Pyknosed Nuclei (%),[12],47%
same,Population Tubulin-Different-Phenotype (%),[12],88%
same,Total Cell Count,[12],86
